The values below come from ChEMBL document CHEMBL1140036, “Novel glucagon receptor antagonists with improved selectivity over the glucose-dependent insulinotropic polypeptide receptor” (J Med Chem, 2008).

Activity calls are given as the source filed them. The rule behind the calls is not given here.

In data set [1] the target is Glucagon receptor (Homo sapiens, UniProt P47871). The data set is described as follows: Binding affinity to human cloned GluR expressed in BHK cells. Type of data set: cell-based. An outline of the steps:
(§1)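 Competitive binding on purified plasma membranes from BHK cells expressing the cloned human receptor (glucagon, GIP or GLP-1 receptor). The glucagon receptor protocol follows earlier published work, and the GIP and GLP-1 assays were done the same way.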

Data set [2] deals with T1, Gastric inhibitory polypeptide receptor (Homo sapiens, UniProt P48546).
T1 sequence (P48546 whole entry): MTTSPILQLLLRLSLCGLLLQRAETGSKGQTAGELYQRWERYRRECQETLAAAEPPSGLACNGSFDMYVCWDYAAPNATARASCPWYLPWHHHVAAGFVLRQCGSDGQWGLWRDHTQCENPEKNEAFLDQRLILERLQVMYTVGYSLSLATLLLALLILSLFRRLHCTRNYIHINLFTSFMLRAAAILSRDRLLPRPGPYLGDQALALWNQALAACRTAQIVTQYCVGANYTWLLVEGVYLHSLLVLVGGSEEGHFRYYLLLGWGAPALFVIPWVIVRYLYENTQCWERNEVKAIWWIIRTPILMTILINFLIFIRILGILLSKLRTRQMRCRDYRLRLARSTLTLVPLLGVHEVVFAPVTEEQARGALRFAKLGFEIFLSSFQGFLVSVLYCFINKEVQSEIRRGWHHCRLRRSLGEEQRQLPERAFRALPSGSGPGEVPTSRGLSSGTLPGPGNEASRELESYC
In words: Binding affinity to human cloned GIPR expressed in BHK cells. The data set is classed as cell-based. In outline: as §1

Data set [3] addresses Glucagon-like peptide 1 receptor (Homo sapiens, UniProt P43220). In words: Binding affinity to human cloned GLP1R expressed in BHK cells. The data set is classed as cell-based. An outline of the steps:
as §1

A short description of data set [4]: Oral bioavailability in Sprague-Dawley rat at 4 mg/kg. The settings on record: in vivo. Type of data set: ADME, organism-based. In outline: (§2)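 Fasted male Sprague-Dawley rats (~200 g) were given 2 mg/kg iv or 4 mg/kg po. Vehicle: 5% ethanol, 20% propylene glycol, 10% hydroxypropyl-β-cyclodextrin in phosphate buffer pH 7.5-8.0. EDTA blood was taken by heart puncture under CO2 at 5-360 min (iv) or 15-360 min (po). Plasma was analysed by HTLC-MS/MS, with noncompartmental PK analysis.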

Data set [5] in a line: Half life in Sprague-Dawley rat at 2 mg/kg, iv. Type of data set: ADME, organism-based. Further details: dose 2 mg/kg, route intravenous. The settings on record: in vivo. In outline:
as §2

Data set [6] concerns Hepatocyte. The data set is described as follows: Inhibition of adrenaline-stimulated glycogenolysis in rat hepatocytes up to 25 uM. The data set is classed as functional, cell-based. An outline of the steps: (§3)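 Glycogen-loaded cultured primary rat hepatocytes, either unstimulated (basal) or adrenaline-stimulated, in medium with 0.1% HSA. Compounds were tested at concentrations up to 25 µM, and glycogenolysis was read as glucose release.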

For data set [7], the system named is Pancreas. In words: Inhibition of GIP-stimulated insulin secretion in rat pancreas. The data set is classed as functional, tissue-based. An outline of the steps:
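Isolated perfused rat pancreas: 80 mg/dL glucose at 1-4 min, then 160 mg/dL glucose with compound at 5-50 min, and 500 pM GIP infused at 15-34 min. Portal outflow was collected each minute and insulin measured by radioimmunoassay; n = 4 per group.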

For data set [8], the system named is Hepatocyte. In words: Inhibition of basal glycogenolysis in rat hepatocytes up to 25 uM. Type of data set: functional, cell-based. In outline:
as §3

Data set [9] concerns Hepatocyte. In words: Increase in lactate production in rat hepatocytes. The data set is classed as functional, cell-based.
Data set [10] relates to Hepatocyte. The data set is described as follows: Inhibition of glucagon-stimulated glycogenolysis in rat hepatocytes. The data set is classed as functional, cell-based. An outline of the steps: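 Isolated, cultured primary rat hepatocytes were loaded with glycogen and stimulated with 0.5 nM glucagon plus increasing compound concentrations in medium containing 0.1% HSA. Glucose released into the medium was measured after 60 min, and IC50 was derived.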

The target in data set [11] is Glucagon receptor (Rattus norvegicus, UniProt P30082). In words: Binding affinity to GlucR in rat liver membrane. Type of data set: cell membranes. In outline: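 Competitive binding on isolated rat liver membrane preparations, run by the same protocol as the human glucagon receptor binding assay.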
In data set [12] the test system is BHK. The data set is described as follows: Selectivity ratio of IC50 for human cloned GluR to IC50 for human cloned GLP1R expressed in BHK cells. Type of data set: cell-based.
In data set [13] the target is T2, Gastric inhibitory polypeptide receptor (Rattus norvegicus, UniProt P43219).
T2 sequence (P43219 whole entry): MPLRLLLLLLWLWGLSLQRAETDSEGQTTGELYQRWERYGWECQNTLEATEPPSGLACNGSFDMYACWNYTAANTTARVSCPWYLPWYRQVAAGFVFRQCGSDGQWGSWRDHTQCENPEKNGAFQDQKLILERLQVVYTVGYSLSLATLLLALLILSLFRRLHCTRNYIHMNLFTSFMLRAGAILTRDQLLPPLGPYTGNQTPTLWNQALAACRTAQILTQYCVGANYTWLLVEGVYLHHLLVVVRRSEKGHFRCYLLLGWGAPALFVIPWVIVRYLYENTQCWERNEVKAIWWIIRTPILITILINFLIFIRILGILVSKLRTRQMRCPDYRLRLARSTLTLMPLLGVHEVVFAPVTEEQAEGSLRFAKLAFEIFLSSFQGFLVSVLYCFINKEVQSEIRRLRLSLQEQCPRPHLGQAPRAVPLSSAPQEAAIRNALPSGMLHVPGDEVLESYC
In words: Binding affinity to GIPR in rat liver membrane. The data set is classed as cell membranes.

In data set [14] the test system is Rattus norvegicus. In words: Inhibition of glucagon-stimulated increase in blood glucose levels in iv dosed Sprague-Dawley rat administered 5 mins before glucagon challenge. The data set is classed as functional. In outline: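 Nonfasted male Sprague-Dawley rats (200 g) were anaesthetized with sc fentanyl/fluanisone plus midazolam. Compound was given via jugular catheter at 0, 3 or 10 mg/kg, followed 5 min later by iv glucagon 3 µg/kg. Tail-tip blood glucose was sampled at 25 and 5 min before compound and 10 min after glucagon. Response = 10-min value minus mean basal.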

Data set [15] deals with Mus musculus. The data set is described as follows: Reduction of hyperglycemia in leptin-deficient obese type-2 diabetes ob/ob mouse model at 100 mg/kg, po after 6 hrs. The data set is classed as functional, organism-based. Further details: dose 100 mg/kg. An outline of the steps: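 Male ob/ob mice (11-13 weeks), selected for highest blood glucose and randomized to matched groups. Dosed 0 or 100 mg/kg by oral gavage in the morning, with food withheld for 6 h. Blood glucose was measured ~1/2 h predose and at 2, 4, 6 and 24 h, expressed as change from baseline.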

Sequence of Glucagon-like peptide 1 receptor (P43220 whole entry): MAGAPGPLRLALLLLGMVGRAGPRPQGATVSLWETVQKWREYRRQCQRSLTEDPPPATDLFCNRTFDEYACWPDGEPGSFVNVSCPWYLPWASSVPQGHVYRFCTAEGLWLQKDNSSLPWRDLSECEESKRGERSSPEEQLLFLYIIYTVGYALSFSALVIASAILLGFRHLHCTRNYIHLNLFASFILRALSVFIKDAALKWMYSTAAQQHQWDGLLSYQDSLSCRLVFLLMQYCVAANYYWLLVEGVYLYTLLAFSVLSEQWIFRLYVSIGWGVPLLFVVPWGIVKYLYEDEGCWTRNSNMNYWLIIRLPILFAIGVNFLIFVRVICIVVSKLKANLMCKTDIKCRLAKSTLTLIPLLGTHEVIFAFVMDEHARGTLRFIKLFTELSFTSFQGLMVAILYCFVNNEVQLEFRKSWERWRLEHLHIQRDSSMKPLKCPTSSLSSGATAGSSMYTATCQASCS
Sequence of Glucagon receptor (Homo sapiens, UniProt P47871) (P47871 whole entry): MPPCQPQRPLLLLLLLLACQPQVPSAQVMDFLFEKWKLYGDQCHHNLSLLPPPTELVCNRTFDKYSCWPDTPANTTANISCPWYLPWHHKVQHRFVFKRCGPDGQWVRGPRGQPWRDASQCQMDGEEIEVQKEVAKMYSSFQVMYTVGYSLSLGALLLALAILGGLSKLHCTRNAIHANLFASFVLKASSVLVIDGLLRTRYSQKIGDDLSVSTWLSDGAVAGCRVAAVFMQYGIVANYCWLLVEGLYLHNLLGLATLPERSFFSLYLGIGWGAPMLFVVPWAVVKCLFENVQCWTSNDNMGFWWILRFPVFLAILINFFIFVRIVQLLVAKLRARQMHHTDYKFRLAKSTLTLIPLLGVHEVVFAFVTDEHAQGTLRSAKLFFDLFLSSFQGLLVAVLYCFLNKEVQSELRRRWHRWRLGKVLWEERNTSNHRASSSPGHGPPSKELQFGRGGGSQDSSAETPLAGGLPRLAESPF
Sequence of Glucagon receptor (Rattus norvegicus, UniProt P30082) (P30082 whole entry): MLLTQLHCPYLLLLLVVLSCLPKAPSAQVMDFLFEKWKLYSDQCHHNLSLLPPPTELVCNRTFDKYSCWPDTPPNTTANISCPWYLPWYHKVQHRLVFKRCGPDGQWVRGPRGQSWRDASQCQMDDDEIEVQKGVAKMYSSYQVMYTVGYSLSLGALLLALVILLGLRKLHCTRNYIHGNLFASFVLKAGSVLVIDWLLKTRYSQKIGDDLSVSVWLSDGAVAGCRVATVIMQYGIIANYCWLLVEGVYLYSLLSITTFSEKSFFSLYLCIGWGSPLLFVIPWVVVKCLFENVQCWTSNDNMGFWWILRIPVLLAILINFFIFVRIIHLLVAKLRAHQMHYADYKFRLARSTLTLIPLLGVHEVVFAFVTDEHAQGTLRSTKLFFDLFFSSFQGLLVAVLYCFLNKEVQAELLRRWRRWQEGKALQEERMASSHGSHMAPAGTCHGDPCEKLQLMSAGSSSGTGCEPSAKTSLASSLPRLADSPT

For `CC(C)(C)[C@H]1CC[C@H](N(Cc2ccc(C(=O)NC[C@@H](O)C(=O)O)cc2)C(=O)Nc2cc(C(F)(F)F)cc(C(F)(F)F)c2)CC1`, the 50% inhibitory concentration (IC50) (in general, the concentration that inhibits the measured activity by half) in [1] was found to be 0.008 µM; in data set [2] it was 0.087 µM; in [3], 7.73 µM. Also, the bioavailability (in general, the share of a dose that reaches the circulation, judged against a reference dose that is usually intravenous) in data set [4] amounted to 11%. Further, the half-life (usually the time in which the quantity being followed falls by half) in data set [5] is 41 min.
With `O=C(O)CCNC(=O)c1ccc(CN(C(=O)Nc2cc(Cl)cc(Cl)c2)c2ccc(C3=CCCCC3)cc2)cc1`, the result in [6] and in [8] was inactive. Moreover, the IC50 is 0.012 µM in data set [1]; 0.064 µM in data set [2]; 5 µM in data set [3]; 0.82 µM in [10]; 0.036 µM in data set [11]; 0.216 µM in [13]. The result in data set [7] and in data set [9] was Active. Besides, the Ratio IC50 in data set [12] amounted to 400.
`CS(=O)(=O)c1cc(NC(=O)N(Cc2ccc(C(=O)NC[C@@H](O)C(=O)O)cc2)c2ccc(C3=CCCCC3)cc2)ccc1OC(F)(F)F`: the figures for the IC50 in data set [1] and in data set [2] were 0.005 µM and 0.497 µM, respectively. Besides, the bioavailability in data set [4] was 10%. In addition, the half-life in data set [5] was 55 min.
The matching figures for `O=C(NC[C@@H](O)C(=O)O)c1ccc(CN(C(=O)Nc2cc(Br)cc(C(F)(F)F)c2)c2ccc(C3=CCCCC3)cc2)cc1`: 0.007 µM, 0.38 µM, 14% and 46 min.
Taken in the same sequence, the figures for `O=C(NC[C@@H](O)C(=O)O)c1ccc(CN(C(=O)Nc2cccc(Br)c2)c2ccc(C3CCCCC3)cc2)cc1` were 0.008 µM, 0.216 µM, 21% and 72 min.
Taken in the same sequence, the figures for `CSc1cccc(NC(=O)N(Cc2ccc(C(=O)NC[C@@H](O)C(=O)O)cc2)c2ccc(C3CCCCC3)cc2)c1` were 0.009 µM, 0.411 µM, 8% and 43 min.
With `COc1cc(NC(=O)N(Cc2ccc(C(=O)NC[C@@H](O)C(=O)O)cc2)c2ccc(C3=CCCCC3)cc2)cc(C(F)(F)F)c1`, the IC50 in data set [1] was 0.014 µM; in data set [2], 0.279 µM. The molecule further registered a bioavailability in data set [4] of 7%. In [5], this molecule yielded a half-life of 53 min.
`CC(C)(C)C1CCC(N(Cc2ccc(C(=O)NCCC(=O)O)cc2)C(=O)Nc2ccc(OC(F)(F)F)cc2)CC1` (configuration not stated): the IC50 in data set [1] is 0.0234 µM; in [2], 0.0283 µM; in data set [3] it was 2.54 µM; in data set [11] it was 0.023 µM; in data set [13], 0.042 µM. The result in data set [7] was Active.
For the molecule `O=C(NC[C@@H](O)C(=O)O)c1ccc(CN(C(=O)Nc2cc(Cl)cc(Cl)c2)c2ccc(C3=CCCCC3)cc2)cc1`, the Activity entry in [14] was “Dose-dependent effect”. In addition, the minimal effective dose in [14] (read-out: MED) came to 3 mg/kg. The outcome in data set [6] and in [8] was inactive. Besides, the IC50 in [1] was 0.0039 µM; in data set [2] it was 0.359 µM; in data set [3], 17 µM; in data set [10], 0.2 µM; in data set [11], 0.043 µM; in data set [13], 0.501 µM. The result in [9] and in data set [15] was Active. The molecule further registered a bioavailability in data set [4] of 32%. The molecule also came in with a half-life in [5] of 53 min. Further, the Ratio IC50 in data set [12] stood at 4300.
